Test results: paper PMC12257511 (Journal of the American Chemical Society, 2025)
Where a SMILES comes first, the peptide text is derived from it. Bridges are numbered along the chain shown (N, C = ends).

Assays:
[1] = Self-assembly and solubility of the peptide itself; type: physicochemical; settings: microscopy and turbidity measurements, absence of αSyn
In short: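 Test compound alone, without αSyn, added from DMSO stock to 10% PEG buffer at 1% DMSO final, over a range of concentrations. Incubated 30 min at 4 °C. Turbidity read at 600 nm in a 1 mm cell; supernatant fluorescence also measured.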

[2] = molecular target: T1, αSyn (Homo sapiens, UniProt P37840); test: Phase separation assay of αSyn with peptides; type: biochemical
In short: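 αSyn monomer dissolved in 10 mM NaOH to neutral pH, filtered, stored at −80 °C as a 400 μM stock. Mixed with 10% PEG in buffer pH 7.5 (DIC series: 20 mM sodium phosphate) and test compound from DMSO stock, 1% DMSO final. αSyn 100 μM unless stated (20–200 μM range); peptide 10–1,000 μM. Incubated 30 min at 4 °C. DIC at room temperature; turbidity at 600 nm, 1 mm cell, Peltier-controlled.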

[3] = system: αSyn1–103; test: Phase separation assay with C-terminally truncated αSyn; type: biochemical, human; settings: 400 μM peptide, DIC images
[4] = molecular target: T1, αSyn; test: ThT/ANS fluorescence assay of spontaneous αSyn aggregation; type: biochemical
In short: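 αSyn monomer diluted in 10× PBS with 20 μM ThT and 50 μM ANS (from 1 mM stock) and test compound at 0.1–10 mol equiv, prepared on ice. Plate held at 37 °C, cycling 3 min shaking/27 min quiescence. Bottom read: ThT ex 440 nm, ANS ex 380 nm, em 480 nm; three repeats per sample. […].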

C[C@@H](O)[C@H](NC(=O)[C@H](CCCNC(=N)N)NC(=O)[C@H](Cc1c[nH]c2ccccc12)NC(=O)[C@H](Cc1c[nH]c2ccccc12)NC(=O)[C@H](CCCNC(=N)N)NC(=O)[C@@H]1CCCN1C(=O)[C@H](CCCCN)NC(=O)[C@@H]1CSCC(=O)N[C@@H](Cc2ccc(O)cc2)C(=O)N[C@@H](CCC(N)=O)C(=O)N[C@@H](CCCNC(=N)N)C(=O)N[C@@H](Cc2c[nH]c3ccccc23)C(=O)N1)C(=O)N[C@@H](CS)C(=O)N[C@@H](Cc1ccc(O)cc1)C(=O)N[C@@H](Cc1c[nH]c2ccccc12)C(=O)N[C@@H](CS)C(=O)NCC(=O)N[C@@H](CCCCN)C(=O)N[C@@H](CCCCN)C(=O)N[C@@H](CCCCN)C(N)=O [FL2] ({CH2CO}-YQRWCKPRWWRTCYWCGKKK-NH2; thioether N-5)
Self-assembly of the peptide itself [1]: tends to undergo self-assembly and/or LLPS at high concentrations
Temperature-dependent turbidity of the condensates ([2]; PBS buffer, 400 μM FL2 or 1 mM FD1): dissociated to a dispersed monomeric state as the temperature increased
Concentration dependence of droplet formation ([2]; peptide 10–1,000 μM, 100 μM αSyn, 30 min at 4 °C, turbidity at 600 nm and fluorescence of the dilute phase): concentration-dependent increase in droplet formation
LLPS efficiency with αSyn1–103 (class label in DIC image) [3]: formed aggregates rather than liquid droplets
ANS fluorescence in the droplets ([4]; 400 μM FL2, 3 h incubation at 37 °C, fluorescence images): increase in ANS fluorescence intensity in the droplets
Effect on spontaneous αSyn fibril formation, condition ii ([4]; 10% PEG in PBS, 0.1 to 10 mol equiv peptide, ThT, 37 °C, three repeats): a reduction in both ThT fluorescence intensity and lag time
Maximum ThT and ANS intensity at high peptide concentrations ([4]; conditions ii and iii): decrease of magnitude of ThT signal and increase of ANS intensity
Effect on spontaneous αSyn fibril formation, condition i ([4]; no PEG, PBS buffer, 0.1 to 10 mol equiv peptide, ThT, 37 °C, three repeats): no acceleration of the fibril formation of αSyn but rather expanded the lag time
